Assay results of several laboratories.
Each line is one published result; the experiments were not run side by side.
Target: Mitogen-activated protein kinase 10 (MAPK10, Homo sapiens, UniProt P53779)

| SMILES | test | conditions | remaining binding |
| --- | --- | --- | --- |
| O=C(NCC1CCOCC1)c1n[nH]cc1NC(=O)c1c(F)cccc1F | binding, competition with immobilised ligand | 1 µM | 31% |
| O=C(N1CCS(=O)(=O)CC1)N1C[C@H](c2ccc(OC(F)(F)F)cc2)C[C@H](c2nc(C3CC3)no2)C1 | cell-free assay, competition with immobilised ligand | 1 µM | 79% |
| FC(F)(F)Oc1cccc(-c2cnc3ccc(-c4ccncc4)nn23)c1 | cell-free assay, competition with immobilised ligand | 5 µM | 65% |
| Cc1cnn2ncc(-c3ccnc(N(C)C)n3)c2c1 | binding | 1 µM | 71% |
| O=C(O)[C@@H]1[C@@H](Cn2nnc3ccccc3c2=O)CC[C@H]1C(=O)c1ccc(OCCC2CCOCC2)cc1 | cell-free assay, competition with immobilised ligand | 1 µM | 100% |
| O=C(NCCCN1CCOCC1)c1ccc(Nc2nccc(-c3cc4ccccc4s3)n2)cc1 | binding, competition with immobilised ligand | 1 µM | 15% |
| Cc1noc([C@H]2C[C@@H](c3ccc(C(F)(F)F)cc3)CN(C(=O)N3CCS(=O)(=O)C3)C2)n1 | cell-free assay, competition with immobilised ligand | 1 µM | 88% |
| N#Cc1ccccc1CSc1nnc2c(n1)[nH]c1ccccc12 | binding, competition with immobilised ligand | 10 µM | 100% |
| Cc1ccc(-c2cnc([C@@]3(O)CC[C@H](C(=O)O)C(C)(C)C3)s2)cc1Nc1cccc(C(F)(F)F)n1 | binding, competition with immobilised ligand | 1 µM | 37.5% |
| O=C(NCCCN1CCOCC1)c1ccc(Nc2ncc(Cl)c(-c3ccc(Cl)s3)n2)cc1 | binding, competition with immobilised ligand | 1 µM | 4.7% |
| CN(C)c1ncc(F)c(-c2cnn3ncccc23)n1 | binding | 1 µM | 73% |
| c1cncc(-c2cccc(Nc3nccc(NC4CCCCC4)n3)c2)c1 | binding, competition with immobilised ligand | 10 µM | 51% |
| CN(C)c1nccc(-c2cnn3ncccc23)n1 | binding | 1 µM | 49% |
| C[C@@H]1CN(c2ccc3ncc(-c4ccc5[nH]nc(C6CC6)c5c4)n3n2)C[C@H](C)O1 | binding, competition with immobilised ligand | 50 nM | 85% |
| CCN1CCN(Cc2ccc(C(=O)Nc3ccc(C)c(Oc4ccc5c(c4)CC(=O)N5)c3)cc2C(F)(F)F)CC1 | binding, competition with immobilised ligand | 1 µM | 81% |
| CO[C@H]1CC[C@H](CNc2ccc(S(=O)(=O)NC(=O)c3ccc(N4CCN(CC5=C(c6ccc(Cl)cc6)CC(C)(C)CC5)CC4)cc3Oc3cnc4[nH]ccc4c3)cc2[N+](=O)[O-])CC1 | cell-free assay, competition with immobilised ligand | 1 µM | 77% |
| COc1ccnn2ncc(-c3ccnc(N(C)C)n3)c12 | binding | 1 µM | 80% |
| CC1=C(C#N)[C@@H](c2ccc3[nH]nc(C)c3c2)C(C#N)=C(c2ccc(Cl)cc2)N1 | cell-free assay, competition with immobilised ligand | 1 µM | 68.8% |
| CN(C)c1nccc(-c2cnc3ncccn23)n1 | binding | 1 µM | 70% |
| COc1cnc(Nc2cccc(S(N)(=O)=O)c2)nc1N1CCN(c2ccccc2)C(=O)C1 | binding, competition with immobilised ligand | 1 µM | 63% |
| N[C@@H]1CCN(c2nccc(-c3cnn4ncccc34)n2)C1 | binding | 1 µM | 52% |
| Cc1nc(N2CC[C@@H](O)C2)ncc1-c1cc(C(F)(F)F)cc2[nH]ncc12 | binding, competition with immobilised ligand | 1 µM | 72% |
| C[C@H]1CCN(c2nccc(-c3cnn4ncccc34)n2)C1 | binding | 1 µM | 32% |
| O=C(c1ccc(Nc2nccc(-c3cc4ccccc4s3)n2)cc1)N1CCC(N2CCCC2)CC1 | binding, competition with immobilised ligand | 1 µM | 12% |
